We go through 48 sequences from the EternaBench riboswitch data.

This data set relates to MS2 coat protein. Briefly: apparent Kd, MS2 coat protein; higher = weaker binding; RNA-MaP array; FMN 200 µM where present. The method in brief:
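Binding was read on Illumina sequencing-chip clusters where stalled E. coli RNA polymerase had transcribed each design. A titration of SNAP-549-labelled MS2 coat protein began at 0.7 or 1.5 nM and doubled to 3 µM, once without ligand and once with constant ligand, in 100 mM Tris-HCl pH 7.5, 80 mM KCl, 4 mM MgCl2, BSA, DTT, yeast tRNA and Tween-20. The apparent Kd is the median of filtered per-cluster binding-curve fits, based on green signal normalised to red-channel RNA signal and control-cluster median Fmax.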

Setting [1] is: designed as: OFF switch for flavin mononucleotide, no ligand.
[2] abbreviates: ligand present: flavin mononucleotide, designed as: OFF switch for flavin mononucleotide.
Setting [3] is: designed as: ON switch for flavin mononucleotide, no ligand.
The mark [4] stands for this setting: ligand present: flavin mononucleotide, designed as: ON switch for flavin mononucleotide.

Usually apparent Kd stands for the concentration giving half-maximal binding under the conditions of the assay. Take “GAUAGACAUGAGGAUCACCCAUGUGAGGAUAUGCGUACGUUGUCCGUAGGCGACGUGCGCAGAAGGCGCGAGGU”: the “apparent Kd” value turned out to be 55.9 nM under setting [1] and 88.3 nM under setting [2].

On to “UAGAUGGCUCAGGAUAUUUGCCAACUAACUCGCGAAGAAGGGAGCACAUGAGGAUCACCCAUGUGAUCGAACGG”, for which the “apparent Kd” value runs as follows: under setting [1], 18.8 nM; under setting [2], 45.6 nM.

In the case of “UUGCCUCAGAACAUGAGGAUCACCCAUGUGCUGCGGGCAACGUAGGAUAUGAUGGUAUGAUACCAUCAGAAGGAUGAUGGUACC”, the “apparent Kd” value under setting [3] was 5.96 nM and the “apparent Kd” value under setting [4] was found to be 5.33 nM.

With “AAUAAUUAGUGAGGAUAUACAUAAUUUAUUACUGUAGAAGGCACAAACCUCAAGACAUGAGGAUCACCCAUGUGGUAUUUAAAU”, the “apparent Kd” value under setting [1] worked out at 213 nM and the “apparent Kd” value under setting [2] was 390 nM.

Consider “UCCUACAUCGGAGGAUAUCAUGUGUAAACAUGAGGAUCACCCAUGUCGUACGAGAGUACGGAGAUUGAGAAGGCCGAUGUAGGU”, for which the “apparent Kd” value by setting is: under setting [3], 96 nM; under setting [4], 17.2 nM.

As for “GGAUAGGACAGAGGAUAUACGUGCUAGAGGUACUAGCAAAAUUUCCUCACAUGAGGAUCACCCAUGUAGAAGGCUGUCCUAUCG”, the “apparent Kd” value reads like this: under setting [1], 17 nM; under setting [2], 461 nM.

For “AAUUAUUUGUAGAAGGAAGGAGAUUUUGUAUUCUUAGGAUAUACUAUUACAUGAGGAUCACCCAUGUUUGAAGGGUUGCAAUGU”, the “apparent Kd” value runs as follows: under setting [1], 47.5 nM; under setting [2], 59.8 nM.

Consider “AGUGAUUGCUGUGUCAGUUCACAUGAGGAUCACCCAUGUAGCUAGGAUAUCCGCAGUUACUGCUAGGAGAAGGAGCAAGGUGGC”, for which the “apparent Kd” value by setting is: under setting [1], 8.6 nM; under setting [2], 12.1 nM.

For the sequence “CGGUACUGAGGAUAUACAUGAGGAUCACCCAUGUGUUCUAGCUAGCGUACUGGCAUUUGUAGAAGGCGGUGCUG”, the “apparent Kd” value runs as follows: under setting [1], 15 nM; under setting [2], 56.4 nM.

For the sequence “AAGAAACAUGAGGAUCACCCAUGUGAGGAUAUGCAAGAAAGAAAGAAAGAAAGAAGAAGCAGAAGGCACAAAGG”, the “apparent Kd” value worked out at 25.8 nM under setting [1] and 49.7 nM under setting [2].

As for “GAUCAUGCAGGAUAUACAUUAACCAUGAAAACAUGGUUGUAACAUGAGGAUCACCCAUGUAGAAGGGCAUGAUC”, the “apparent Kd” value runs as follows: under setting [1], 14.2 nM; under setting [2], 21.3 nM.

As to “AGUCAUACAGGAUAUACAUGAGGAUCACCCAUGUAAAUCCUAAAUGGGUGAUCCUCAUGUAGAAGGGUAUGACA”, the “apparent Kd” value runs as follows: under setting [1], 20.7 nM; under setting [2], 17.1 nM.

As for “GCCCAGCUAGGAUAUCGCACUGCAGACAUGAGGAUCACCCAUGUGAUGAGGUCUGAAUCCCGAGAAGGAGCAUGGA”, the “apparent Kd” value amounted to 17.8 nM under setting [1] and 41.7 nM under setting [2].

For the sequence “UUUUAACAUGAGGAUCACCCAUGUGAGGAUAUCGAAAUUUAUAUUUAUAUUAAUUUAACGAGAAGGCACAUUUU”, the “apparent Kd” value under setting [1] was 91.2 nM and the “apparent Kd” value under setting [2] came out at 114 nM.

Regarding “GUAUCUUACCAAGGAUAUUUAAGAUUAGUGUAGACAUGAGGAUCACCCAUGUGGCCUUAGUCACGGGAGAAGGUGGUUUGAUAC”, the “apparent Kd” value is, setting by setting: under setting [3], 312 nM; under setting [4], 70.9 nM.

As to “ACUGUGUGAGGAUAUCUACGCCAUGUCUUUGACAUGGCGCAAGAGAAGGCACAUGAGGAUCACCCAUGUACUUC”, the “apparent Kd” value under setting [1] is 18.4 nM and the “apparent Kd” value under setting [2] worked out at 39.2 nM.

For “UAUAAUACAUAGGAUAUCGAAUAAAUCAUUUAACGAGAAGGAUGAACAUGAGGAUCACCCAUGUGGUAUCAUGG”, the “apparent Kd” value is 263 nM under setting [1] and 241 nM under setting [2].

Regarding “UUGUUACAUGAGGAUCACCCAUGUGAGGAUAUGGUUCAGUACUGUCAUGUCGCGUACUCCAGAAGGCACAUGUU”, the “apparent Kd” value stood at 89.7 nM under setting [1] and 209 nM under setting [2].

Turning to “GGAAAUCAUGUAGGAUAUGCAUGGCGAAGCUACGCAGAAGGACAUGAGGAUCACCCAUGUGCUAGCUACCGAGUUCGGUGGCAA”, the “apparent Kd” value under setting [1] is 90.8 nM and the “apparent Kd” value under setting [2] came out at 211 nM.

On to “UGAUAACAUGUAGGAUAUCCAGCAUUGACCAUCGGAGAAGGACAUGAGGAUCACCCAUGUACCGAUACAAUGGGAUAAUGGAAU”, for which the “apparent Kd” value came to 15.5 nM under setting [1] and 17.2 nM under setting [2].

Regarding “CAAACAACACAGAAGGCCACGAAGUCCAUGGGUGGAGGAUAUGUGUUAGCUCUGACAUGAGGAUCACCCAUGUCUACGUGAGCU”, the “apparent Kd” value worked out at 5.5 nM under setting [3] and 5.27 nM under setting [4].

For “AAUCAGUCAGGAUAUCGUUAAUUUAAUUGUUUGUUUUAGUUCGAGAAGGGACAUGAGGAUCACCCAUGUACUCA”, the “apparent Kd” value reads like this: under setting [1], 23.1 nM; under setting [2], 28.8 nM.

Regarding “UGCGCCUGCGAGAAGGCACAGAUCCAGCUCUUGACAUGAGGAUCACCCAUGUGAGGAUAUCGCAGGCGCGAAUUGGGACAAUCU”, the “apparent Kd” value by setting is: under setting [1], 12.8 nM; under setting [2], 74.1 nM.

Turning to “AAACACGGACAUGAGGAUCACCCAUGUGGCGAAAGCCUUGGGAGAAGGCCGAUAGCAAAGCUAUCGGAGGAUAUCCAUACCGUG”, the “apparent Kd” value came to 19.8 nM under setting [3] and 7.72 nM under setting [4].

For “AAUAACAGAGGAUAUACUAUUUUAUGUGUUUGUUAUUUUAAACAUGAGGAUCACCCAUGUAGAAGGCUGAUUGA”, the “apparent Kd” value by setting is: under setting [1], 46.7 nM; under setting [2], 46.6 nM.

“AUUUAUUAGUAAGGAUAUACUAGCGAUUUGCUUGUAGAAGGUACAGUCUUAUGUAUAACAUGUUAACAUGAGGAUCACCCAUGU”: the “apparent Kd” value reads like this: under setting [3], 44.4 nM; under setting [4], 27.5 nM.

Take “UUGGACGUCGUAGGAUAUGUAGGAUAUUCCUACAUGAGGAUCACCCAUGUUGACAUGGUAGAAGGACAGAAGGACGAUGUCCAU”: the “apparent Kd” value under setting [3] came to 423 nM and the “apparent Kd” value under setting [4] was found to be 53.4 nM.

For “GUGCAUACGUGAGGAUAUGUAUUAGAUAGUGGUACAGAAGGCAUGUCAGAUGACAUGAGGAUCACCCAUGUUGGCAAAAUGCGC”, the “apparent Kd” value by setting is: under setting [3], 47.5 nM; under setting [4], 10.2 nM.

For “UUAAUAAUACAAGGAUAUCUAUUGUUCUUAAGACAUACAUGAGGAUCACCCAUGUUAAUAUAUGUAGAGAAGGUGUAUUUUCAG”, the “apparent Kd” value is, setting by setting: under setting [3], 30.5 nM; under setting [4], 22.9 nM.

For “CUUUUGUGAGGAUAUCAGUAGUAAAAAAAUAAAAUUACUACUGAGAAGGCACAUGAGGAUCACCCAUGUCUUUC”, the “apparent Kd” value under setting [1] was 122 nM and the “apparent Kd” value under setting [2] amounted to 76.8 nM.

In the case of “AAUUAUAUGUAGAAGGUACAGACUUAUGAGUAGUAAGGAUAUACAAAAUUAUUAAUUCUCAAGUUACAUGAGGAUCACCCAUGU”, the “apparent Kd” value turned out to be 11.6 nM under setting [3] and 8.33 nM under setting [4].

Turning to “CUGAGGAAGAGAGAGGAUAUCCAAAGGAAAACAUGAGGAUCACCCAUGUAAAAGGUAGGAAAUUGGGAGAAGGCUCAAGAGAGAG”, the “apparent Kd” value reads like this: under setting [3], 43.6 nM; under setting [4], 38.5 nM.

Regarding “GGUUGGCGAGGAUAUACAUGAGGAUCACCCAUGUGGUCCUGUGGCUGGUCUUGACUUUGUAGAAGGCGCGGGUC”, the “apparent Kd” value was 49.7 nM under setting [1] and 55.3 nM under setting [2].

For “GGUUGACAUGAGGAUCACCCAUGUGAGGAUAUCGGCUGGUACGUGUUGGCUGGCAUCUCGAGAAGGCACAUAGG”, the “apparent Kd” value was 170 nM under setting [1] and 58.4 nM under setting [2].

In the case of “UCACGGGAUUGAGGAUAUAUAUUAAUUUUUUUUAUAGAAGGCAAAUUGUUAGAUUAUUCACUAUACAUGAGGAUCACCCAUGUU”, the “apparent Kd” value is 29.3 nM under setting [1] and 26.6 nM under setting [2].

Regarding “AAAAAGUGAGGAUAUACGAGGAGAAACAACAAACAAACAAAACAUGAGGAUCACCCAUGUAGAAGGCACAAAAA”, the “apparent Kd” value under setting [1] amounted to 21.1 nM and the “apparent Kd” value under setting [2] was determined as 26.2 nM.

In the case of “CAUGAUUGACGAGGAUAUUGUUCUACAUGGCGACGAGAAGGCGUCUGUCACAUGAGGAUCACCCAUGUGAGUCUGGUGAAUGAG”, the “apparent Kd” value was 36.5 nM under setting [1] and 33.4 nM under setting [2].

For the sequence “AGUCCUGACGUCAGGAUAUCCGGCCAAUAGGCCAAGGAGAAGGGACAUGAGGAUCACCCAUGUGCUUGGGUCCG”, the “apparent Kd” value came out at 23.2 nM under setting [1] and 40.2 nM under setting [2].

For “CCAUGACCGUAAGCGAUUACCACAUGAGGAUCACCCAUGUACAGAAGGCGGACGUCAUUAUGAACCGAGGAUAUGUACCAGGGU”, the “apparent Kd” value runs as follows: under setting [1], 92.2 nM; under setting [2], 12.1 nM.

As to “UCCUUGUCCUGAGGAUAUCCGUGGUGACCGAAAGGAGAAGGCAGGACAUGAGGAUCACCCAUGUACCCAGAAAACGUGCAGAGA”, the “apparent Kd” value came to 35.9 nM under setting [1] and 232 nM under setting [2].

For the sequence “GCACUGGAUGUAGGAUAUCAGGACGAUAAGUCCUGAGAAGGACAUGAGGAUCACCCAUGUCUAAUAAACCAGUGCUAUAAUAUA”, the “apparent Kd” value by setting is: under setting [1], 14.4 nM; under setting [2], 18.9 nM.

As for “GUGUAGUGAGGAUAUCGUUGUUAGGAGGAGAAGGUAGGAGGCGAGAAGGCACAUGAGGAUCACCCAUGUAUGAG”, the “apparent Kd” value under setting [1] was 35.1 nM and the “apparent Kd” value under setting [2] is 23.7 nM.

Consider “ACGACGAAAGUCGAACGAUGAUCGAGAAGGACAUGAGGAUCACCCAUGUCUGCUGUAACAGCCAUGUAGGAUAUCGAUCAUCGA”, for which the “apparent Kd” value amounted to 3.62 nM under setting [1] and 4.13 nM under setting [2].

Consider “UUCGACGUCGUAGGAUAUGUAGGAUAUUCCUACAUGAGGAUCACCCAUGUUGACAUGGAAGAAGGACAGAAGGACGAUGUCCAU”, for which the “apparent Kd” value stood at 301 nM under setting [3] and 6.4 nM under setting [4].

With “UUGGUUAUACAAGGAUAUCAAUUAUAUACACAUCCUACAUGAGGAUCACCCAUGUUUUAUUUUUUUGAGAAGGUGUAUUGUCGG”, the “apparent Kd” value worked out at 22.4 nM under setting [3] and 29 nM under setting [4].

Consider “UCCACUACUGAGAAGGGAUACAUAUAGUUCUAGUCAGGAUAUCGAUACAGUGCAGCAUGAGGACAUGAGGAUCACCCAUGUAUU”, for which the “apparent Kd” value reads like this: under setting [3], 22.1 nM; under setting [4], 16.2 nM.

On to “CCAUCAGCGAACGUAUCGGUUGGACAUGAGGAUCACCCAUGUAGAAGGACAGGAGUAUUACGGCUGUAGGAUAUACAUUUAGUG”, for which the “apparent Kd” value under setting [1] was found to be 21.3 nM and the “apparent Kd” value under setting [2] was found to be 18 nM.

Regarding “UGAUAACAUGUAGGAUAUGCAGCAUUGACCACUGCAGAAGGACAUGAGGAUCACCCAUGUAGCCGUACUAUGGGAUCACGCAAU”, the “apparent Kd” value is, setting by setting: under setting [1], 47.7 nM; under setting [2], 232 nM.
